The list is not random: actives were taken first. Their share in the collection is about 2.1%.
miR-122 sensor – miR-122 inhibition in Huh7 cells | Huh7 miR-122 Renilla luciferase sensor, 48 h; neutral wells = 0, positive control = 100 | activation (reporter increase), % at 12.5 µM | 340,000 tested, 0.3% active | AID 602342;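 active means mean replicate activation score at least 90 and every replicate individually at or above 90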;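 further: higher luciferase means less miR-122 activity so hits act as miR-122 inhibitors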
ARNT-TACC3 inh – disrupts binding between human ARNT and TACC3; Q9Y6A5; 390,000 tested, 0.66% active; inhibition, % at 9.99 µM; AlphaScreen His-ARNT PAS-B/GST-TACC3 binding, luminescence; TACC3 fragment carries E629A point mutation;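 active means mean inhibition of replicates at least 50% and at least half of replicates each reaching 50%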
SR-BI DiI inh – blocks mouse SR-BI lipid uptake from DiI-HDL; ldlA[mSR-BI] CHO cells, DiI-HDL uptake fluorescence, 3 h; 320,000 tested, 0.96% active; inhibition, % at 12.5 µM; Q61009;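 active means mean replicate inhibition of at least 70% and a set share of replicates each scoring 70 or more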
Target sequence (Q61009 whole entry, looked up): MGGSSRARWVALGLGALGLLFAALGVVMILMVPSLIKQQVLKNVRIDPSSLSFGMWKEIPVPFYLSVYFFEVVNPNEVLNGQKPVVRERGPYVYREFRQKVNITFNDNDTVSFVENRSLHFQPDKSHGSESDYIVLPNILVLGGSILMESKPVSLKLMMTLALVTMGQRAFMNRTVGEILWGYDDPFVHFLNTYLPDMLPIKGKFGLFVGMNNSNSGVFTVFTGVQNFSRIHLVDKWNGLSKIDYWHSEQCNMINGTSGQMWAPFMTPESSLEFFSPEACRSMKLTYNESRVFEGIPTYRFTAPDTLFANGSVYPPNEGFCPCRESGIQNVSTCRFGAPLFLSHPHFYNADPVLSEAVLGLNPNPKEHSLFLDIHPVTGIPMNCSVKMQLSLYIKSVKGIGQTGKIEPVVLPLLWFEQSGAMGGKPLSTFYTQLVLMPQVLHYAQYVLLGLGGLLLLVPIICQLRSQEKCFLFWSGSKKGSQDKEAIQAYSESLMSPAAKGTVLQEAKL
CAL PDZ FP-1 – human CAL PDZ-peptide interaction inhibition; Q9HD26; purified CAL PDZ, TMR-peptide fluorescence polarization, 1 h; inhibition, % at 20 µM; 330,000 tested, 0.02% active; AID 504414;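 active means highest replicate inhibition of at least 40%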
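Test system: tagged CAL PDZ domain / Buffer or medium: sodium phosphate/NaCl buffer pH 7.4 with TCEP, IgG, Thesit / Reagent: TMR-labelled reporter peptide T*-PRC34 bound in PDZ groove / Compound dosing: single point, 20 µM / Schedule: 1 h incubation at room temperature before polarization reading / Technique: fluorescence polarization (mP) / Benchmarks: unlabelled peptide, DMSO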
CAL PDZ FP-2 – blocks peptide binding to the human CAL PDZ domain; Q9HD26; purified CAL PDZ, TMR-peptide fluorescence polarization, 1 h; inhibition, % at 24.9 µM; 300,000 tested, 0.92% active; AID 602252;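 active means mean inhibition of at least 30% with at least half of replicates also reaching 30%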
SR-BI uptake up – activators of SR-BI mediated HDL lipid uptake | activation, % at 12.5 µM | CHO ldlA[mSR-BI] cells, DiI-HDL uptake fluorescence, 3 h; 100 = double the neutral-control signal | 320,000 tested, 0.096% active;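 active means mean replicate activation of at least 60% and every replicate at or above 60%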
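Assay system: LDL receptor-deficient CHO ldlA cells overexpressing murine SR-BI / Medium: BSA-supplemented, HEPES-buffered Ham's F12, pH 7.4 / Probe or stimulus: DiI-labelled HDL at 10 µg/mL final / Timing: compound with DiI-HDL co-incubation, 3 h at 37 °C / Technique: bottom-read cell fluorescence after medium removal, ex 550/em 595 nm / Measure: HDL uptake via cellular fluorescence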
A number is an active result; . = inactive; / = not tested or not shown.

SMILES	miR-122 sensor	ARNT-TACC3 inh	SR-BI DiI inh	CAL PDZ FP-1	CAL PDZ FP-2	SR-BI uptake up
O=C(C[C@@H]1CC[C@@H]2[C@H](COC[C@H](O)CN2Cc2cccc(C(F)(F)F)c2)O1)NCc1ccncc1	.	.	/	/	/	/
COc1ccc(-c2cc(C(=O)Nc3c(C)nn(Cc4ccccc4)c3C)no2)cc1	.	.	76	.	.	.
C[C@H](CO)N1C[C@H](C)[C@H](CN(C)C(=O)Nc2ccc(F)cc2)OCCCC[C@H](C)Oc2ccc(NC(=O)Nc3ccccc3)cc2C1=O	.	.	/	/	/	/
CCOC(=O)C1CCCN(C(=O)c2ccc3c(=O)n(Cc4ccccc4OC)c(=S)[nH]c3c2)C1 (stereo not drawn)	.	.	.	.	32	.
COc1cc(NS(=O)(=O)c2ccc(Nc3nc(-c4ccccn4)cs3)cc2)nc(OC)n1	/	56	.	/	.	.
Brc1ccc2cccnc2c1	.	.	.	.	.	.
Cc1ccc(S(=O)(=O)N(C)C[C@@H]2Oc3ccc(NC(=O)c4ccncc4)cc3CC(=O)N([C@@H](C)CO)C[C@@H]2C)cc1	.	.	/	/	/	/
COCCNC(=S)N/N=C(\C)CCc1ccc2c(c1)OCO2	.	.	.	.	/	.
C/C(=N\NC(=O)c1ccc(C)cc1)c1c(C)[nH]n(-c2ccccc2)c1=O	/	/	124.6	/	.	.
COc1ccc(CN2C3CCC2CC(NC(=O)c2cccc(F)c2)C3)cc1 (stereo not drawn)	.	.	.	.	.	.
O=C(NC1CCCC1)C(c1ccncc1)N(CC1CCCO1)C(=O)Cn1nnc(-c2cccs2)n1 (stereo not drawn)	.	.	.	.	31.8	.
CCN1CCN(c2cc(C)c3cc(NC(=O)c4cccc(OC)c4)ccc3n2)CC1	.	.	/	.	.	/
CCCNC(=O)Nc1ccc2c(c1)C(=O)N(C)[C@H]1CC[C@@H](CC(=O)NCC3CCCCC3)O[C@H]1CO2	.	.	/	/	/	/
CCOC(=O)c1c(C)[nH]c(C)c1S(=O)(=O)N(C)CC(=O)Nc1cccc(F)c1	.	.	.	.	34	.
CCCCOc1ccc(NC(=O)Nc2nnc(C)s2)cc1	.	.	.	.	60	.
Cc1cc(C)cc(NC2=NC3(CCCCC3)N=C(N)N2)c1	109	/	.	/	.	.
CCc1ccc(N2C(=O)CC(N3CCN(Cc4ccc5c(c4)OCO5)CC3)C2=O)cc1 (stereo not drawn)	.	.	.	.	85	.
Cc1nnc(N/N=C/c2c[nH]c3ccccc23)[nH]c1=O	.	.	.	.	.	.
O=C(Nc1ccncc1)C1CCN(S(=O)(=O)c2cccs2)CC1	.	.	.	.	.	.
CCCCNS(=O)(=O)c1ccc2nc(SCC(N)=O)[nH]c2c1	153.0	.	.	.	.	.
COc1ccc(CN2C(=O)c3cccnc3C2=O)cc1S(=O)(=O)N(C)c1cccc(C)c1	.	.	.	.	47	.
CN1C(=O)c2cc(NC(=O)c3ccc(F)cc3)ccc2OC[C@H]2O[C@@H](CC(=O)N3CCOCC3)CC[C@@H]21	.	.	/	/	/	/
CCC(C)NC(=O)c1ccccc1-c1ccccc1C(=O)NC(C)CC (stereo not drawn)	.	.	.	.	72	.
O=C(NCC1CC1)[C@H]1[C@H](CO)[C@H]2Cn3c(ccc(-c4ccccc4F)c3=O)[C@@H]1N2Cc1cccnc1	/	.	/	/	/	/
CN(C)CCCNC(=O)C[C@H]1C=C[C@H](NS(=O)(=O)c2ccccc2)[C@@H](CO)O1	.	.	/	/	/	/
SMILES	miR-122 sensor	ARNT-TACC3 inh	SR-BI DiI inh	CAL PDZ FP-1	CAL PDZ FP-2	SR-BI uptake up
CN1CCN(CCC(=O)N/N=C/c2cc([N+](=O)[O-])ccc2O)CC1	/	75	.	.	.	.
COC(=O)c1cc(-c2ccccc2)sc1NC(=O)CN1C(=O)c2ccccc2C1=O	.	.	.	.	123	.
CC(=O)c1c(C)[nH]c(C(=O)Nc2cccc(S(=O)(=O)N(C)c3ccccc3)c2)c1C	/	.	80	.	.	.
COc1ccc(NC(=O)CC(c2ccc(F)cc2)c2ccc(OC(C)C)cc2)cc1 (stereo not drawn)	/	.	.	.	.	.
CCCNC(=O)C[C@@H]1C[C@H]2c3cc(NC(=O)Nc4ccccc4)ccc3O[C@H]2[C@@H](CO)O1	.	.	/	/	/	/
Cc1cc(=O)oc2c3c(cc(OCC(=O)NCc4ccccc4)c12)OC(C)(C)CC3	.	.	80	.	.	.
CC(C)CNC(=O)COC(=O)c1n[nH]c2ccccc12	/	.	.	.	61	.
O=C1C2C3C=CC(CNS(=O)(=O)c4ccccc4[N+](=O)[O-])(O3)C2C(=O)N1c1ccccc1 (stereo not drawn)	/	.	.	.	.	.
Cc1cccc(NC(=O)CSc2cccc3cccnc23)c1	.	57	.	.	.	.
Cc1cccc(C(=O)NNC(=O)c2ccc(-c3ccccc3)cc2)c1	.	.	80	.	.	.
O=C(Nc1cnccn1)Nc1ccccc1F	.	.	.	.	52	.
CC(=O)c1ccc(NC(=O)COC(=O)CCC(=O)c2cccs2)cc1	.	.	.	.	.	270
Cc1cccc(OCC(=O)N2CCN(c3nnc(-c4ccccc4)c4ccccc34)CC2)c1	/	.	80	.	.	.
COc1ccc(C(=O)Nc2ccc(N3CCOCC3)cc2)cc1S(=O)(=O)NC1CCCC1	/	.	76.3	.	.	.
CCOC(=O)c1[nH]c2ccc(C)cc2c1NC(=O)CN1CCCCC1	.	.	.	.	.	.
CCC(=O)Nc1nnc(-c2ccco2)o1	.	.	.	.	/	.
COc1cccc(/C=N/Nc2nnc(C)n2N)c1O	.	58	.	.	.	.
Cn1nc(C(=O)Nc2cc(Cl)ccc2N2CCCC2)c2ccccc2c1=O	.	.	93	.	/	.
COc1ccc(NC(=O)NCc2cccn2C)c(OC)c1	.	.	85	.	.	.
CO[C@H]1CN(C)C(=O)c2ccc(NC(=O)Nc3c(C)noc3C)cc2OC[C@H](C)N(C)C[C@H]1C	.	.	/	/	/	/
Cc1ccc(S(=O)(=O)NCC[C@@H]2CC[C@@H](NC(=O)c3cnccn3)[C@@H](CO)O2)cc1	.	.	/	/	/	/
CCOc1ccc(-c2c(C(=O)N/N=C/c3sccc3C)nnn2-c2nonc2N)cc1	.	.	87	.	.	.
COc1cccc(-c2ccc3c(c2)[C@H]2[C@H](CCN2C(=O)c2ccccc2F)[C@@H](CO)N3C)c1	.	.	/	/	/	/
C[C@@H]1CCCCO[C@@H](CN(C)S(=O)(=O)c2cccs2)[C@H](C)CN([C@H](C)CO)C(=O)c2cc(NS(=O)(=O)c3ccccc3)ccc2O1	.	.	/	/	/	/
